Measurements from ChEMBL document CHEMBL3616462, “Synthesis and antiviral activity of maleopimaric and quinopimaric acids' derivatives” (Bioorg Med Chem, 2015).

What was measured:
rhinovirus A2 = experiment: Antiviral activity against human rhinovirus 2 infected in MDCK cells; assay type: functional, organism-based; conditions: Rhinovirus A
[1] = Cytotoxicity against human rhinovirus 2 infected MDCK cells; assay type: cell-based, Canis lupus familiaris; conditions: dog, MDCK cells infected with human rhinovirus 2
[2] = Selectivity index, ratio of CC50 for human rhinovirus 2 infected MDCK cells to EC50 for antiviral activity against human rhinovirus 2 infected in MDCK cells; assay type: toxicity, cell-based; conditions: dog, MDCK cells infected with human rhinovirus 2; read-out: Ratio CC50/EC50
unidentified adenovirus = experiment: Antiviral activity against Adenovirus Chicago 65089 infected in human A549 cells; assay type: functional, organism-based; conditions: Chicago 65089, A549
[3] = Cytotoxicity against Adenovirus Chicago 65089 infected human A549 cells; assay type: cell-based; conditions: A549 cells infected with Adenovirus Chicago 65089
How it was run: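 Respiratory-virus panel screen on A-549 cells, with compounds supplied as DMSO solutions. CC50 is the cell inhibitory concentration at the 50% endpoint, in µM.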

[4] = Antiviral activity against SARS coronavirus Urbani infected in African green monkey Vero 76 cells; assay type: functional, cell-based; conditions: Severe acute respiratory syndrome-related coronavirus
[5] = Cytotoxicity against SARS coronavirus Urbani infected African green monkey Vero 76 cells; assay type: cell-based; conditions: chlorocebus sabaeus, Vero 76 cells infected with SARS coronavirus Urbani
human papillomavirus 11 = experiment: Antiviral activity against HPV11 infected in PHK cells epithelial raft cultures by standard AACF screening assay; assay type: functional, organism-based; conditions: human papillomavirus 11, PHK
[6] = Cytotoxicity against HPV11 infected PHK cells epithelial raft cultures by standard AACF screening assay; assay type: cell-based; conditions: human
Hepatitis B virus = experiment: Antiviral activity against HBV infected in human HepG2(2.2.15) cells; assay type: functional, organism-based
How it was run: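 Primary anti-HBV screen in confluent 2.2.15 cells, run alongside a toxicity assay in the same cells. Compounds were supplied as DMSO solutions.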

[7] = Cytotoxicity against HBV infected human HepG2(2.2.15) cells; assay type: cell-based; conditions: HBV infected HepG2(2.2.15) cells
How it was run: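 Toxicity was measured on confluent 2.2.15 cells alongside the primary anti-HBV assay. CC50 is given in µM.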

Hepatitis C virus = experiment: Antiviral activity against HCV infected in human Huh7ET cells assessed as reduction in HCV RNA-derived luciferase activity at 20 uM by luciferase reporter gene assay; assay type: functional, Hepacivirus hominis; conditions: Huh-7
How it was run: (§1)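 HCV RNA replicon assay in Huh7 ET cells. Compounds were added in triplicate at a single concentration of 20 µM. Antiviral activity was read as HCV RNA-derived luciferase signal, expressed as % of control. Toxicity was read as β-actin RNA, % of control. SI = toxicity/antiviral activity. Interferon-α (2 IU/mL) was the positive control.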

[8] = Toxicity against human Huh7ET cells assessed as reduction in beta-actin RNA levels at 20 uM; assay type: cell-based, Huh-7; conditions: Huh7ET cells, values are per cent of control
How it was run: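 HCV RNA replicon assay in Huh7 ET cells. Compounds were added in triplicate at a single concentration of 20 µM. Cytotoxicity was read as β-actin RNA as % of control, alongside HCV RNA-derived luciferase activity. Interferon-α (2 IU/mL) was the positive control.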

[9] = Selectivity index, ratio of toxicity against human Huh7ET cells assessed as reduction in beta-actin RNA levels at 20 uM to antiviral activity against HCV infected in human Huh7ET cells assessed as reduction in HCV RNA-derived luciferase activity at 20 uM by luciferase reporter gene assay; assay type: cell-based, Huh-7; conditions: read-out: Selectivity Index; how it was run: as §1
[10] = Antiviral activity against Influenza A virus (A/California/07/2009(H1N1)) infected in MDCK cells; assay type: functional, cell-based
[11] = Cytotoxicity against Influenza A virus (A/California/07/2009(H1N1)) infected MDCK cells; assay type: cell-based, Canis lupus familiaris; conditions: dog
[12] = Antiviral activity against Influenza A virus (A/Brisbane/10/2007(H3N2)) infected in MDCK cells; assay type: functional, cell-based
[13] = Cytotoxicity against Influenza A virus (A/Brisbane/10/2007(H3N2)) infected MDCK cells; assay type: cell-based, Canis lupus familiaris; conditions: dog
[14] = Selectivity index, ratio of CC50 for Influenza A virus (A/Brisbane/10/2007(H3N2)) infected MDCK cells to EC50 for antiviral activity against Influenza A virus (A/Brisbane/10/2007(H3N2)); assay type: toxicity, cell-based; conditions: dog; read-out: Ratio CC50/EC50
[15] = Antiviral activity against Influenza A virus (A/Viet Nam/1203/2004(H5N1)) infected in MDCK cells; assay type: functional, cell-based
[16] = Cytotoxicity against Influenza A virus (A/Viet Nam/1203/2004(H5N1)) infected MDCK cells; assay type: cell-based, Canis lupus familiaris; conditions: dog
[17] = Selectivity index, ratio of CC50 for Influenza A virus (A/Viet Nam/1203/2004(H5N1)) infected MDCK cells to EC50 for antiviral activity against Influenza A virus (A/Viet Nam/1203/2004(H5N1)) infected in MDCK cells; assay type: toxicity, cell-based; conditions: dog; read-out: Ratio CC50/EC50
Influenza B virus = experiment: Antiviral activity against Influenza B virus (B/Florida/4/2006) in MDCK cells; assay type: functional, cell-based; conditions: B/Florida/4/2006, MDCK
[18] = Cytotoxicity against Influenza B virus (B/Florida/4/2006) infected MDCK cells; assay type: cell-based, Canis lupus familiaris; conditions: dog
[19] = Selectivity index, ratio of CC50 for Influenza B virus (B/Florida/4/2006) infected MDCK cells to EC50 for antiviral activity against Influenza B virus (B/Florida/4/2006) in MDCK cells; assay type: toxicity, cell-based; conditions: dog; read-out: Ratio CC50/EC50
[20] = Selectivity index, ratio of CC50 for Adenovirus Chicago 65089 infected human A549 cells to EC50 for antiviral activity against Adenovirus Chicago 65089 infected in human A549 cells; assay type: toxicity, cell-based; conditions: A549 cells infected with Adenovirus Chicago 65089, read-out: Ratio CC50/EC50
[21] = Selectivity index, ratio of CC50 for HPV11 infected PHK cells epithelial raft cultures by standard AACF screening assay to EC50 for HPV11 infected in PHK cells epithelial raft cultures by standard AACF screening assay
[22] = Selectivity index, ratio of CC50 for Influenza A virus (A/California/07/2009(H1N1)) infected MDCK cells to EC50 for antiviral activity against Influenza A virus H1N1 (A/California/07/2009(H1N1)) infected in MDCK cells; assay type: toxicity, cell-based; conditions: dog; read-out: Ratio CC50/EC50
[23] = Selectivity index, ratio of CC50 for ARS coronavirus Urbani infected African green monkey Vero 76 cells to EC50 for antiviral activity against ARS coronavirus Urbani infected in African green monkey Vero 76 cells; assay type: toxicity, cell-based; conditions: Vero 76 cells infected with SARS coronavirus Urbani, read-out: Ratio CC50/EC50

Compound | EC50 (rhinovirus A2) [µM] | CC50 [1] [µM] | EC50 (unidentified adenovirus) [µM] | CC50 [3] [µM] | EC50 [4] [µM] | CC50 [5] [µM] | EC50 (human papillomavirus 11) [µM] | CC50 [6] [µM] | EC50 (Hepatitis B virus) [µM] | EC90 (Hepatitis B virus) [µM] | CC50 [7] [µM] | inhibition at 20 µM (Hepatitis C virus) [%] | response, % of control at 20 µM [8] [%] | selectivity ratio at 20 µM [9] | EC50 [15] [µM] | CC50 [16] [µM] | selectivity ratio [17] | EC50 (Influenza B virus) [µM] | CC50 [18] [µM] | selectivity ratio [19] | further results
COC(=O)[C@]1(C)CCC[C@]2(C)[C@H]3C[C@H]4C(C(C)C)=C[C@]3(CC[C@H]21)[C@@H]1/C(=N/O)CCC2(OCCO2)[C@@H]14 | 3.2 | 3.2 | > 9.8 | 9.8 | > 2.4 | 2.4 | > 50 | < 50 | > 10 | > 10 | 20 | 97.9 | 0.2 | < 1 | 3.2 | 3.3 | 1 | 3.2 | 3.2 | 1 | selectivity ratio [2]: 1; EC50 [10]: > 2.9 µM; CC50 [11]: 2.9 µM; EC50 [12]: 3.2 µM; CC50 [13]: 3.3 µM; selectivity ratio [14]: 1
COC(=O)[C@H]1[C@@H](C(=O)OC)C2(C(=O)OC)CC[C@@H]3[C@](C)(CCC[C@@]3(C)C(=O)OC)[C@H]2C[C@H]1C(=O)C(C)C (some centres undefined) | 32 | 32 | 32 | 32 | > 30 | 30 | > 50 | < 50 | > 10 | > 10 | 189 | 0.6 | 88.1 | < 1 | 3.2 | 3.3 | 1 | 3.2 | 3.5 | 1.1 | selectivity ratio [2]: 1; selectivity ratio [20]: 1; Ratio CC50/EC50 [21]: 30; EC50 [10]: 32 µM; CC50 [11]: 33 µM; selectivity ratio [22]: 1; EC50 [12]: 32 µM; CC50 [13]: 33 µM; selectivity ratio [14]: 1
COC(=O)[C@H](C)NC(=O)[C@]1(C)CCC[C@]2(C)[C@H]3C[C@H]4C(C(C)C)=C[C@]3(CC[C@H]21)[C@@H]1C(=O)CCC(=O)[C@@H]14 | > 25 | 25 | > 47 | 47 | 30 | 32 | < 25 | < 25 | > 10 | > 10 | 86 | 60.8 | 54 | > 1 | 31 | 33 | 1.1 | 22 | 33 | 1.5 | selectivity ratio [23]: 1.1; Ratio CC50/EC50 [21]: 20
COC(=O)[C@]1(C)CCC[C@]2(C)[C@H]3C[C@H]4C(C(C)C)=C[C@]3(CC[C@H]21)[C@H]1[C@@H]4[C@@H](OC(=O)CCC(=O)O)CC[C@@H]1OC(=O)CCC(=O)O | 31 | 33 | > 10 | 10 | 3.2 | 3.6 | > 50 | < 50 | > 10 | > 10 | 21 | 96.6 | 6.4 | < 1 | 3.2 | 3.2 | 1 | 3.1 | 3.4 | 1.1 | selectivity ratio [2]: 1.1; selectivity ratio [23]: 1.1
COC(=O)[C@]1(C)CCC[C@]2(C)[C@H]3CC4C(C(C)C)=C[C@]3(CC[C@H]21)[C@@H]1NC(=O)CC[C@H](O)[C@H]41 | > 28 | 28 | > 29 | 29 | 6.3 | 32 | < 50 | < 50 | > 10 | > 10 | 58 | 97.3 | 102 | > 1 | > 28 | 28 |  | 24 | 35 | 1.5 | selectivity ratio [23]: 5.1; EC50 [10]: 32 µM; CC50 [11]: 33 µM; selectivity ratio [22]: 1; EC50 [12]: > 28 µM; CC50 [13]: 28 µM
